In ChEMBL document CHEMBL1158326, “Isolation, synthesis, and antiplatelet aggregation activity of resveratrol 3-O-beta-D-glucopyranoside and related compounds” (J Nat Prod, 1997) one finds IC50 data, which are given here for twelve molecules.

Common to all, as to format: functional, cell-free
The test system of experiment [1] is Platelet. Briefly: Inhibition of adenosine diphosphate-induced platelet aggregation in human platelet-rich plasma. The method in brief:
(§1)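 Citrated human PRP from forearm-vein blood (3.8% citrate 1:9, spun 1250 rpm for 18 min at room temperature), adjusted to […] with PPP. Platelets stirred at 1000 rpm and preincubated 3 min at 37 °C with compound or 0.25% DMSO. Inducers were ADP 6 µM, adrenalin 2 µM, arachidonic acid 100 µM, or collagen. Turbidimetric aggregometry read-out; IC50 given as mean ± SE.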

Experiment [2] deals with Platelet. Briefly: Inhibition of collagen-induced platelet aggregation in human platelet-rich plasma. The gist of the method: as §1
For experiment [3], the system named is Platelet. Briefly: Inhibition of arachidonic acid-induced platelet aggregation in human platelet-rich plasma. The gist of the method:
as §1

Converted amounts (≈) assume the structure as drawn.

Consider `COc1ccc(/C=C/c2cc(O)cc(O[C@@H]3O[C@H](CO)[C@@H](O)[C@H](O)[C@H]3O)c2)cc1`, for which the IC50 in experiment [1] was found to be 300 µg/mL (≈ 742 µM). With `COc1ccc(/C=C\c2cc(O)cc(O)c2)cc1`, the values for the IC50 in experiment [2] and in experiment [1] were 33.9 µg and 101 µg/mL (≈ 415 µM), respectively. In experiment [1], `COc1ccc(/C=C/c2cc(O[C@@H]3O[C@H](CO)[C@@H](O)[C@H](O)[C@H]3O)cc(O[C@@H]3O[C@H](CO)[C@@H](O)[C@H](O)[C@H]3O)c2)cc1` gave an IC50 of 300 µg/mL (≈ 530 µM). Still for that read-out and setting: to `COc1ccc(/C=C/c2cc(OC)c(OC)c(OC)c2)c(O[C@@H]2O[C@H](CO)[C@@H](O)[C@H](O)[C@H]2O)c1` belongs 300 µg/mL (≈ 627 µM). On the same count and under the same terms, next, `COc1ccc(/C=C\c2cc(O[C@@H]3O[C@H](CO)[C@@H](O)[C@H](O)[C@H]3O)cc(O[C@@H]3O[C@H](CO)[C@@H](O)[C@H](O)[C@H]3O)c2)cc1`: 300 µg/mL (≈ 530 µM). Still for that read-out and setting: to `COc1ccc(/C=C\c2cc(O)cc(O[C@@H]3O[C@H](CO)[C@@H](O)[C@H](O)[C@H]3O)c2)cc1` belongs 198 µg/mL (≈ 490 µM); to `COc1ccc(/C=C/c2cc(OC)c(OC)c(OC)c2)c(O)c1`, 300 µg/mL (≈ 948 µM); to `COc1ccc(/C=C\c2cc(OC)c(OC)c(OC)c2)cc1O` [COMBRETASTATIN A4], 75.2 µg/mL (≈ 238 µM). As to `COc1ccc(/C=C\c2cc(OC)c(OC)c(OC)c2)c(O)c1O` [COMBRETASTATIN A-1], in experiment [1], the IC50 was 60.6 µg/mL (≈ 182 µM). Consider `OC[C@H]1O[C@@H](Oc2cc(O)cc(/C=C/c3ccc(O)cc3)c2)[C@H](O)[C@@H](O)[C@@H]1O` [PICEID], for which the results for the IC50 in experiment [3] and in experiment [1] were 57.2 µg/mL (≈ 147 µM) and 84.9 µg/mL (≈ 217 µM), respectively. `COc1ccc(/C=C/c2cc(O)cc(O)c2)cc1` [RESVERATROL 4'-METHYL ETHER] displayed an IC50 in experiment [1] of 119 µg/mL (≈ 492 µM). `OC[C@H]1O[C@@H](Oc2cc(O)cc(/C=C\c3ccc(O)cc3)c2)[C@H](O)[C@@H](O)[C@@H]1O` [Z-PICEID]: the IC50 in experiment [1] is 120 µg/mL (≈ 308 µM).
